Activity calls are given as the source filed them. The calls are words filed in the database; no cut-off is given here.
Legend:
CCRF-CEM [1] = experiment: Growth inhibition of human CEM cells after 3 days; assay type: functional, cell-based; details: 72 h
Method in brief: (§1)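 Human CEM and Molt 4/C8 T-lymphocytes were grown for three days with or without serial dilutions of the compound. IC50 is the concentration that inhibits cell growth by 50%.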

HSC-4 = experiment: Cytotoxicity against human HSC4 cells after 48 hrs; assay type: functional; details: HSC-4, 48 h
[2] = Cytotoxicity against human HGF cells after 48 hrs; assay type: cell-based
[3] = target: T1, ATP-dependent translocase ABCB1 (Homo sapiens, UniProt P08183); experiment: Reversal of P-glycoprotein-mediated multidrug resistance in human MDR1 gene transfected mouse L5178Y cells assessed as fluorescence activity ratio at 20 uM by rhodamine 123 accumulation assay; assay type: cell-based
T1 sequence (P08183 whole entry): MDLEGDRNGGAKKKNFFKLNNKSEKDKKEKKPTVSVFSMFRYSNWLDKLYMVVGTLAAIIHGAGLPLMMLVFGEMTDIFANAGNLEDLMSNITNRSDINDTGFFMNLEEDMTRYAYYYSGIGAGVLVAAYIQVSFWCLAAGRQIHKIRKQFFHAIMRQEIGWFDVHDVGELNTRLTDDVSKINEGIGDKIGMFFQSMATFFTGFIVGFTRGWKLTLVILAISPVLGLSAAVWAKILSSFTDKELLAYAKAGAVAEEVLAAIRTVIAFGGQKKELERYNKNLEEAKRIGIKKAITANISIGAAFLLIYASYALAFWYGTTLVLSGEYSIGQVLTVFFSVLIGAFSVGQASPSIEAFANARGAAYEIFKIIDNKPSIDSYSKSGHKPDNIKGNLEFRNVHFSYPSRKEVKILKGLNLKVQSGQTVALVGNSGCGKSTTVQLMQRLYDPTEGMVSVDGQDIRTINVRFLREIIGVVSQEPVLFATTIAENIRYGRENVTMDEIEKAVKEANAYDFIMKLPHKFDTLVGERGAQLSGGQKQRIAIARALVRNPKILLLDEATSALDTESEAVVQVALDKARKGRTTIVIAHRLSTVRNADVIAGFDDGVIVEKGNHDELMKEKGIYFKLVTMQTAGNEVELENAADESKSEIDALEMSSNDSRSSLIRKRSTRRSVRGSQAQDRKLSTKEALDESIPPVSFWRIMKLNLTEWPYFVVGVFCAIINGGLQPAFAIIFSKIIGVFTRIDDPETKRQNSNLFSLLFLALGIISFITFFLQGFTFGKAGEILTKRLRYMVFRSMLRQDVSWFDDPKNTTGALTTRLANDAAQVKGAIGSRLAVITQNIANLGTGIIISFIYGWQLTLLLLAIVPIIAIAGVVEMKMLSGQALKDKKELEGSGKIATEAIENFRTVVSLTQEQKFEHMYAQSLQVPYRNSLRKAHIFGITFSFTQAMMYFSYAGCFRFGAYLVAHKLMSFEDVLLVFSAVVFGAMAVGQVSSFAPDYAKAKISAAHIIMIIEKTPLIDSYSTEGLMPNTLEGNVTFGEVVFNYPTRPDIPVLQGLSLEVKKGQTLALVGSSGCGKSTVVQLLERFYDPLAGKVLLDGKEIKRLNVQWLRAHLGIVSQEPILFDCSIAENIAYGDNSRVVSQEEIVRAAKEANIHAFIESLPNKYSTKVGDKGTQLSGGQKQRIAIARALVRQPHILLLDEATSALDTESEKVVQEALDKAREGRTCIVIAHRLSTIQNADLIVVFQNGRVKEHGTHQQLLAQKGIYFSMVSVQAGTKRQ
Method in brief: (§2)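 Murine L-5178Y lymphoma cells transfected with human MDR1 gene (P-gp-overexpressing), alongside parental cells, treated or untreated with compound; rhodamine 123 accumulation measured by fluorescence; FAR = ratio of fluorescence intensity in treated versus untreated cells, values above 1 taken as MDR reversal.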

HL-60 [4] = experiment: Cytotoxicity against human HL60 cells after 48 hrs; assay type: functional; details: HL-60, 48 h
[5] = target: T1, ATP-dependent translocase ABCB1; experiment: Reversal of P-glycoprotein-mediated multidrug resistance in human MDR1 gene transfected mouse L5178Y cells assessed as fluorescence activity ratio at 200 uM by rhodamine 123 accumulation assay; assay type: cell-based; method in brief: as §2
[6] = Cytotoxicity against human HPLF cells after 48 hrs; assay type: cell-based
[7] = Cytotoxicity against human HPC cells after 48 hrs; assay type: cell-based
[8] = Growth inhibition of human Molt4/C8 cells after 3 days; assay type: functional, cell-based; details: MOLT-4, 72 h; method in brief: as §1
HSC-3 = experiment: Cytotoxicity against human HSC3 cells after 48 hrs; assay type: functional; details: HSC-3, 48 h
HSC-2 = experiment: Cytotoxicity against human HSC2 cells after 48 hrs; assay type: functional; details: HSC-2, 48 h
DU-145 = experiment: Growth inhibition of human DU145 cells at 10 uM; assay type: functional, cell-based
Method in brief: (§3)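 Human tumor cell line panel (59 lines across leukemia, melanoma, non-small cell lung, colon, CNS, ovarian, renal, prostate, breast) treated at a single 10 uM concentration; growth inhibition recorded per line.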

RPMI8266 = experiment: Growth inhibition of human […] cells at 10 uM; assay type: functional, cell-based; method in brief: as §3
HCT-15 = experiment: Growth inhibition of human HCT15 cells at 10 uM; assay type: functional, cell-based; method in brief: as §3
Hs-578T = experiment: Growth inhibition of human Hs 578T cells at 10 uM; assay type: functional, cell-based; method in brief: as §3
OVCAR-8 = experiment: Growth inhibition of human OVCAR8 cells at 10 uM; assay type: functional, cell-based; method in brief: as §3
UACC-62 = experiment: Growth inhibition of human UACC62 cells at 10 uM; assay type: functional, cell-based; method in brief: as §3
T47D = experiment: Growth inhibition of human T47D cells at 10 uM; assay type: functional, cell-based; method in brief: as §3
HL-60 [9] = experiment: Growth inhibition of human HL60 cells at 10 uM; assay type: functional, cell-based; method in brief: as §3
K562 = experiment: Growth inhibition of human K562 cells at 10 uM; assay type: functional, cell-based; method in brief: as §3
MDA-MB-435 = experiment: Growth inhibition of human MDA-MB-435 cells at 10 uM; assay type: functional, cell-based; method in brief: as §3
SW-620 = experiment: Growth inhibition of human SW620 cells at 10 uM; assay type: functional, cell-based; method in brief: as §3
IGROV-1 = experiment: Growth inhibition of human IGROV1 cells at 10 uM; assay type: functional, cell-based; method in brief: as §3
HCT-116 = experiment: Growth inhibition of human HCT116 cells at 10 uM; assay type: functional, cell-based; method in brief: as §3
RXF 393 = experiment: Growth inhibition of human RXF393 cells at 10 uM; assay type: functional, cell-based; method in brief: as §3
CCRF-CEM [10] = experiment: Growth inhibition of human CCRF-CEM cells at 10 uM; assay type: functional, cell-based; method in brief: as §3
MDA-MB-468 = experiment: Growth inhibition of human MDA-MB-468 cells at 10 uM; assay type: functional, cell-based; method in brief: as §3
EKVX = experiment: Growth inhibition of human EKVX cells at 10 uM; assay type: functional, cell-based; method in brief: as §3
HCC 2998 = experiment: Growth inhibition of human HCC2998 cells at 10 uM; assay type: functional, cell-based; method in brief: as §3
LOX IMVI = experiment: Growth inhibition of human LOXIMVI cells at 10 uM; assay type: functional, cell-based; method in brief: as §3
NCI-H522 = experiment: Growth inhibition of human NCI-H522 cells at 10 uM; assay type: functional, cell-based; method in brief: as §3
PC-3 = experiment: Growth inhibition of human PC3 cells at 10 uM; assay type: functional, cell-based; method in brief: as §3
A498 = experiment: Growth inhibition of human A498 cells at 10 uM; assay type: functional, cell-based; method in brief: as §3
HOP-92 = experiment: Growth inhibition of human HOP92 cells at 10 uM; assay type: functional, cell-based; method in brief: as §3
UO-31 = experiment: Growth inhibition of human UO31 cells at 10 uM; assay type: functional, cell-based; method in brief: as §3
NCI-H460 = experiment: Growth inhibition of human NCI-H460 cells at 10 uM; assay type: functional, cell-based; method in brief: as §3
U-251 = experiment: Growth inhibition of human U251 cells at 10 uM; assay type: functional, cell-based; method in brief: as §3
OVCAR-3 = experiment: Growth inhibition of human OVCAR-3 cells at 10 uM; assay type: functional, cell-based; method in brief: as §3
A549 = experiment: Growth inhibition of human A549 cells at 10 uM; assay type: functional, cell-based; method in brief: as §3
MCF7 = experiment: Growth inhibition of human MCF7 cells at 10 uM; assay type: functional, cell-based; method in brief: as §3
NCI/ADR-RES = experiment: Growth inhibition of human NCI/ADR-RES cells at 10 uM; assay type: functional, cell-based; method in brief: as §3
M14 = experiment: Growth inhibition of human M14 cells at 10 uM; assay type: functional, cell-based; method in brief: as §3
NCI-H23 = experiment: Growth inhibition of human NCI-H23 cells at 10 uM; assay type: functional, cell-based; method in brief: as §3
OVCAR-4 = experiment: Growth inhibition of human OVCAR4 cells at 10 uM; assay type: functional, cell-based; method in brief: as §3
SNB-75 = experiment: Growth inhibition of human SNB75 cells at 10 uM; assay type: functional, cell-based; method in brief: as §3
SF-295 = experiment: Growth inhibition of human SF295 cells at 10 uM; assay type: functional, cell-based; method in brief: as §3
CAKI-1 = experiment: Growth inhibition of human Caki1 cells at 10 uM; assay type: functional, cell-based; method in brief: as §3

`Cc1c(C(=O)/C=C/c2cccc([N+](=O)[O-])c2)[n+]([O-])c2ccccc2[n+]1[O-]` gave an IC50 (CCRF-CEM [1]) of 15.8 µM, a CC50 (HSC-4) of 54 µM and a CC50 at 48 h [2] of 47 µM. The Ratio [3] was 1.89, the CC50 (HL-60 [4]) was 62 µM and the Ratio [5] was 3.75. For the same molecule, the CC50 at 48 h [6] was 18 µM, the CC50 at 48 h [7] was 46 µM and the IC50 [8] was 16.3 µM. It also gave a CC50 (HSC-3) of 122 µM and a CC50 (HSC-2) of 34 µM.
With `COc1cc(/C=C/C(=O)c2c(C)[n+]([O-])c3ccccc3[n+]2[O-])cc(OC)c1OC` the IC50 (CCRF-CEM [1]) was 5.22 µM, the CC50 (HSC-4) was 6.5 µM and the CC50 at 48 h [2] was 35 µM. For the same molecule, the Ratio [3] was 8.15, the CC50 (HL-60 [4]) was 1.9 µM and the Ratio [5] was 41.9. It also gave a CC50 at 48 h [6] of 33 µM, a CC50 at 48 h [7] of 31 µM and an IC50 [8] of 5.51 µM. It also gave a CC50 (HSC-3) of 6.6 µM and a CC50 (HSC-2) of 7.8 µM.
In the case of `COc1ccc(/C=C/C(=O)c2c(C)[n+]([O-])c3ccccc3[n+]2[O-])cc1`, the “growth inhibition (GI)” value (DU-145) is reported as “Active”, the IC50 (CCRF-CEM [1]) is reported as 27.6 µM and the “growth inhibition (GI)” value (RPMI8266) is reported as “Active”. The “growth inhibition (GI)” value (HCT-15) was “Active”, the “growth inhibition (GI)” value (Hs-578T) was “Active” and the “growth inhibition (GI)” value (OVCAR-8) was “Active”. For the same molecule, the “growth inhibition (GI)” value (UACC-62) was “Active”, the “growth inhibition (GI)” value (T47D) was “Active” and the “growth inhibition (GI)” value (HL-60 [9]) was “Active”. The CC50 (HSC-4) was 11 µM, the “growth inhibition (GI)” value (K562) was “Active” and the “growth inhibition (GI)” value (MDA-MB-435) was “Active”. For the same molecule, the CC50 at 48 h [2] was 52 µM, the “growth inhibition (GI)” value (SW-620) was “Active” and the Ratio [3] was 4.25. The “growth inhibition (GI)” value (IGROV-1) was “Active”, the “growth inhibition (GI)” value (HCT-116) was “Active” and the “growth inhibition (GI)” value (RXF 393) was “Active”. For the same molecule, the CC50 (HL-60 [4]) was 16 µM, the “growth inhibition (GI)” value (CCRF-CEM [10]) was “Active” and the “growth inhibition (GI)” value (MDA-MB-468) was “Active”. For the same molecule, the “growth inhibition (GI)” value (EKVX) was “Active”, the “growth inhibition (GI)” value (HCC 2998) was “Active” and the Ratio [5] was 31.7. For the same molecule, the CC50 at 48 h [6] was 93 µM, the “growth inhibition (GI)” value (LOX IMVI) was “Active” and the “growth inhibition (GI)” value (NCI-H522) was “Active”. For the same molecule, the “growth inhibition (GI)” value (PC-3) was “Active”, the “growth inhibition (GI)” value (A498) was “Active” and the “growth inhibition (GI)” value (HOP-92) was “Active”. The “growth inhibition (GI)” value (UO-31) was “Active”, the CC50 at 48 h [7] was 92 µM and the “growth inhibition (GI)” value (NCI-H460) was “Active”. For the same molecule, the IC50 [8] was 25.8 µM, the CC50 (HSC-3) was 23 µM and the “growth inhibition (GI)” value (U-251) was “Active”. The “growth inhibition (GI)” value (OVCAR-3) was “Active”, the CC50 (HSC-2) was 20 µM and the “growth inhibition (GI)” value (A549) was “Active”. The “growth inhibition (GI)” value (MCF7) was “Active”, the “growth inhibition (GI)” value (NCI/ADR-RES) was “Active” and the “growth inhibition (GI)” value (M14) was “Active”. For the same molecule, the “growth inhibition (GI)” value (NCI-H23) was “Active”, the “growth inhibition (GI)” value (OVCAR-4) was “Active” and the “growth inhibition (GI)” value (SNB-75) was “Active”. For the same molecule, the “growth inhibition (GI)” value (SF-295) was “Active” and the “growth inhibition (GI)” value (CAKI-1) was “Active”.
`Cc1c(C(=O)/C=C/c2ccc(Cl)c(Cl)c2)[n+]([O-])c2ccccc2[n+]1[O-]` gave an IC50 (CCRF-CEM [1]) of 15.4 µM, a CC50 (HSC-4) of 15 µM and a CC50 at 48 h [2] of 29 µM. The Ratio [3] was 4.42, the CC50 (HL-60 [4]) was 27 µM and the Ratio [5] was 11.9. For the same molecule, the CC50 at 48 h [6] was 5.7 µM, the CC50 at 48 h [7] was 13 µM and the IC50 [8] was 10.1 µM. It also gave a CC50 (HSC-3) of 84 µM and a CC50 (HSC-2) of 17 µM.
For `Cc1c(C(=O)/C=C/c2ccc([N+](=O)[O-])cc2)[n+]([O-])c2ccccc2[n+]1[O-]`, the IC50 (CCRF-CEM [1]) was 164 µM, the CC50 (HSC-4) was 73 µM and the CC50 at 48 h [2] was 57 µM. For the same molecule, the Ratio [3] was 1.28, the CC50 (HL-60 [4]) was 262 µM and the Ratio [5] was 2.25. For the same molecule, the CC50 at 48 h [6] was 91 µM, the CC50 at 48 h [7] was over 400 µM and the IC50 [8] was 261 µM. The CC50 (HSC-3) was over 400 µM and the CC50 (HSC-2) was 55 µM.
`Cc1c(C(=O)/C=C/c2ccc(Cl)cc2)[n+]([O-])c2ccccc2[n+]1[O-]` gave an IC50 (CCRF-CEM [1]) of 16 µM, a CC50 (HSC-4) of 19 µM and a CC50 at 48 h [2] of 27 µM. For the same molecule, the Ratio [3] was 2.63, the CC50 (HL-60 [4]) was 11 µM and the Ratio [5] was 5.97. For the same molecule, the CC50 at 48 h [6] was 12 µM, the CC50 at 48 h [7] was 21 µM and the IC50 [8] was 7.75 µM. For the same molecule, the CC50 (HSC-3) was 38 µM and the CC50 (HSC-2) was 13 µM.

Source: ChEMBL document CHEMBL1137767, “2-(3-Aryl-2-propenoyl)-3-methylquinoxaline-1,4-dioxides: a novel cluster of tumor-specific cytotoxins which reverse multidrug resistance” (Bioorg Med Chem, 2009)
